ChEMBL document CHEMBL1158970, “Two new styryl lactones, 9-deoxygoniopypyrone and 7-epi-goniofufurone, from Goniothalamus giganteus” (J Nat Prod, 1991)
≈ marks a conversion by molar mass, not a printed value.

Legend:
[1] = Toxicity against brine shrimp; assay type: organism-based; conditions: artemia, in vivo
Outline: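 Brine shrimp lethality assay run in-house following a published method. The positive standard, adriamycin, was dissolved directly in sea water and tested immediately.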

A549 = experiment: Cytotoxicity against human A549 cells; assay type: functional; conditions: read-out: ED50 (the source's name)
Outline: (§1)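 Human tumor cell cytotoxicity run by the Purdue Cancer Center's cell culture laboratory using standard protocols, with adriamycin as the positive standard. A-549, MCF-7 and HT-29 were each tested under a separately cited protocol.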

MCF7 = experiment: Cytotoxicity against human MCF7 cells; assay type: functional; conditions: read-out: ED50 (the source's name); outline: as §1
HT-29 = experiment: Cytotoxicity against human HT-29 cells; assay type: functional; conditions: read-out: ED50 (the source's name); outline: as §1

Compound | LC50 [1] | EC50 (A549) | EC50 (MCF7) | EC50 (HT-29)
O=C1C[C@H]2C[C@@H](O1)[C@H](O)[C@H](c1ccccc1)O2 | > 500 µg/mL | 27.2 µg/mL (≈ 116 µM) | 25.4 µg/mL (≈ 108 µM) | 7.38 µg/mL (≈ 31.5 µM)
O=C1C[C@@H]2O[C@@H]([C@H](O)c3ccccc3)[C@@H](O)[C@@H]2O1 (relative stereo) | 475 µg/mL (≈ 1900 µM) | 85.5 µg/mL (≈ 342 µM) | 49.1 µg/mL (≈ 196 µM) | > 100 µg/mL
COc1cccc2c1C(=O)c1c(O)c3c(c(O)c1C2=O)C[C@@](O)(C(=O)CO)C[C@@H]3O[C@H]1C[C@H](N)[C@H](O)[C@H](C)O1 [DOXORUBICIN] |  | 0.00684 µg/mL (≈ 0.0126 µM) | 0.0177 µg/mL (≈ 0.0326 µM) | 0.00416 µg/mL (≈ 0.00765 µM)
O=C1C=CC[C@H]([C@H](O)[C@H](O)c2ccccc2)O1 [GONIODIOL] | > 500 µg/mL | 0.122 µg/mL (≈ 0.521 µM) | 8.27 µg/mL (≈ 35.3 µM) | 2.45 µg/mL (≈ 10.5 µM)
